This is an account of results in ChEMBL document CHEMBL4270543, “Synthesis and biological evaluation of (1-aryl-1H-pyrazol-4-yl) (3,4,5-trimethoxyphenyl)methanone derivatives as tubulin inhibitors” (Eur J Med Chem, 2018).

Each structure is given as a SMILES string. The source made the active and inactive calls. No cut-off for these calls is given here.

In general, IC50 refers to the concentration needed to halve the response being measured. The low end stands for greater potency in that assay, the high end for weaker potency in that assay.

In one assay the test system is A549. Nature of the assay: Antiproliferative activity against human A549 cells after 72 hrs by MTT assay. The class given is functional, cell-based. Conditions: A549, 72 h. Summed up: (§1)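 Human tumour cells were exposed to the compound for 72 h, and growth was read by standard MTT assay. IC50 is the concentration giving 50% inhibition, taken as the average of three parallel experiments.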
On the technique in general: Formazan colour is commonly taken as a measure of viable cells.

For the next assay, the system named is HT-1080. Nature of the assay: Antiproliferative activity against human HT1080 cells after 72 hrs by MTT assay. The settings on record: HT-1080, 72 h. Type of assay: functional, cell-based. Summed up:
as §1

Assay [1] deals with SGC-7901. Nature of the assay: Antiproliferative activity against human SGC7901 cells after 72 hrs by MTT assay. The class given is functional, cell-based. Conditions: SGC-7901, 72 h. Summed up:
as §1

The species entered for assay [2] is Sus scrofa. As to the kind of experiment: Inhibition of porcine brain tubulin polymerization at 5 uM preincubated for 1 min followed by GTP addition measured at 1 min time interval for 90 mins by fluorescence assay. Summed up: (§2)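 Run with a commercial tubulin polymerization kit following the manufacturer's protocol. Tubulin was pre-incubated for 1 min with compound (2.5, 5, 10 or 20 µM) or DMSO vehicle, then GTP was added to start polymerization. Reactions were monitored at 37 °C.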

A further assay has as its system L929. As to the kind of experiment: Cytotoxicity against mouse L929 cells after 72 hrs by MTT assay. The class given is cell-based. Conditions: L929, 72 h.
The species entered for assay [3] is Sus scrofa. Nature of the assay: Inhibition of porcine brain tubulin polymerization at 2.5 uM preincubated for 1 min followed by GTP addition measured at 1 min time interval for 90 mins by fluorescence assay. Summed up:
as §2

For a further assay, the target named is Tubulin (Homo sapiens) (UniProt P68371+Q9H4B7+P0DPH7+P68366+Q13509+Q71U36+P04350+Q3ZCM7+P07437+P68363+Q9BQE3+Q6PEY2+Q13885+Q9BVA1+Q9BUF5). As to the kind of experiment: Inhibition of tubulin polymerization in human SGC7901 cells assessed as disruption of microtubule formation at 2 times antiproliferative IC50 after 24 hrs by DAPI staining based immunofluorescence microscopic method. Type of assay: cell-based. Summed up:
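SGC-7901 cells were treated for 24 h at 2-fold their antiproliferative IC50. Cells were stained with anti-α-tubulin-FITC antibody and then DAPI for DNA, and the microtubule network was examined by confocal microscopy.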

The nature of assay [4]: (§3) Inhibition of porcine brain tubulin polymerization preincubated for 1 min followed by GTP addition measured at 1 min time interval for 90 mins by fluorescence assay. On the set-up: species or system Sus scrofa. Summed up: as §2
The species named for assay [5] is Sus scrofa. The description is as §3. Summed up:
as §2

Assay [6] relates to SGC-7901. Nature of the assay: Cell cycle arrest in human SGC7901 cells assessed as accumulation at G2/M phase at 27 to 108 nM after 24 hrs by propidium iodide staining based flow cytometry (reference value: 15%). Type of assay: functional.
The subject of assay [7] is SGC-7901. Nature of the assay: Cell cycle arrest in human SGC7901 cells assessed as accumulation at G2/M phase after 24 hrs by propidium iodide staining based flow cytometry. The class given is functional. Summed up:
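SGC-7901 cells were treated for 24 h with a vehicle control run in parallel. Cell-cycle phase distribution was obtained by flow cytometry, with G2/M accumulation as the read-out.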
For orientation: Flow cytometry measures light scatter and fluorescence of single cells or particles in a stream.

In the case of `COc1cc(C(=O)c2cnn(-c3ccc(Cl)cc3)c2N)cc(OC)c1OC`, the IC50 in the assay on A549, in the assay with HT-1080 and with SGC-7901 [1] was over 30 µM each time.

In the case of `COc1cc(C(=O)c2cnn(-c3cccc(Cl)c3)c2N)cc(OC)c1OC`, the half-inhibitory concentration (IC50) in the assay on A549, with HT-1080 and in the assay on SGC-7901 [1] was over 30 µM each time.

For the compound `COc1cc(C(=O)c2cnn(-c3ccc(C)cc3C)c2)cc(OC)c1OC`, the concentration for half-maximal inhibition (IC50) was over 30 µM with A549, 22.6 µM in the assay on HT-1080 and over 30 µM in the assay on SGC-7901 [1].

In the case of `COc1cc(C(=O)c2cnn(-c3ccccc3C)c2N)cc(OC)c1OC`, the IC50 in the assay on A549, in the assay on HT-1080 and in the assay with SGC-7901 [1] was over 30 µM each time.

With `COc1cc(C(=O)c2cnn(-c3ccc(F)cc3)c2N)cc(OC)c1OC`, the half-maximal inhibitory concentration (IC50) in the assay on A549, in the assay on HT-1080 and in the assay on SGC-7901 [1] was over 30 µM throughout.

As for `COc1ccc(-n2cc(C(=O)c3cc(OC)c(OC)c(OC)c3)cn2)cc1`, the results for the IC50 with A549, with HT-1080 and with SGC-7901 [1] were 18.7 µM, over 30 µM and 17.9 µM, respectively.

With `COc1cc(C(=O)c2cnn(-c3ccc(C(C)C)cc3)c2)cc(OC)c1OC`, the 50% inhibitory concentration (IC50) with A549 was over 30 µM; with HT-1080, 17 µM; with SGC-7901 [1], over 30 µM.

Consider `COc1cc(C(=O)c2cnn(-c3cccc(Br)c3)c2N)cc(OC)c1OC`, for which the half-maximal inhibitory concentration (IC50) in the assay with A549, in the assay with HT-1080 and with SGC-7901 [1] was over 30 µM in each case.

As for `COc1cc(C(=O)c2cnn(-c3cc(C)cc(C)c3)c2)cc(OC)c1OC`, the IC50 with A549 amounted to 2.3 µM; in the assay on HT-1080 it was 1.6 µM; with SGC-7901 [1], 1.9 µM.

Consider `CC(=O)O[C@H]1C(=O)[C@@]2(C)[C@H]([C@H](OC(=O)c3ccccc3)[C@]3(O)C[C@H](OC(=O)[C@H](O)[C@@H](NC(=O)c4ccccc4)c4ccccc4)C(C)=C1C3(C)C)[C@]1(OC(C)=O)CO[C@@H]1C[C@@H]2O`, for which the inhibition entry in the assay listed under Sus scrofa [2] was “inactive”.

With `CCc1ccc(-n2ncc(C(=O)c3cc(OC)c(OC)c(OC)c3)c2N)cc1`, the 50% inhibitory concentration (IC50) in the assay with A549, with HT-1080 and in the assay on SGC-7901 [1] was over 30 µM in each case.

For `COc1cc(C(=O)c2cnn(-c3ccccc3C)c2)cc(OC)c1OC`, the IC50 with A549, in the assay on HT-1080 and in the assay with SGC-7901 [1] was over 30 µM each time.

In the case of `CCc1ccc(-n2cc(C(=O)c3cc(OC)c(OC)c(OC)c3)cn2)cc1`, the IC50 was 16.3 µM with A549, 3.1 µM with HT-1080 and 7.8 µM in the assay with SGC-7901 [1].

As to `COc1cc(C(=O)c2cnn(-c3ccccc3Br)c2)cc(OC)c1OC`, the IC50 in the assay with A549, with HT-1080 and with SGC-7901 [1] was over 30 µM throughout.

With `COc1cc(C(=O)c2cnn(-c3ccccc3)c2N)cc(OC)c1OC`, the concentration for half-maximal inhibition (IC50) in the assay with A549 came out at 11.3 µM; with HT-1080 it was 5 µM; with SGC-7901 [1], 24.7 µM.

For the compound `COc1ccc(-n2ncc(C(=O)c3cc(OC)c(OC)c(OC)c3)c2N)cc1`, the half-inhibitory concentration (IC50) in the assay with A549, with HT-1080 and in the assay with SGC-7901 [1] was over 30 µM throughout.

As for `COc1cc(C(=O)c2cnn(-c3ccccc3Cl)c2N)cc(OC)c1OC`, the concentration for half-maximal inhibition (IC50) in the assay on A549, in the assay on HT-1080 and with SGC-7901 [1] was over 30 µM in each case.

As for `COc1cc(C(=O)c2csc(-c3ccccc3)n2)cc(OC)c1OC`, the 50% inhibitory concentration (IC50) in the assay with A549 is 0.032 µM; with HT-1080 it was 0.027 µM; in the assay on SGC-7901 [1] it was 0.023 µM; with L929, 21 µM. Also, the inhibition entry in the assay filed under Sus scrofa [3] and on Tubulin (Homo sapiens) was “Active” each time.

`COc1cc(C(=O)c2cnn(-c3ccc(C(C)C)cc3)c2N)cc(OC)c1OC`: the IC50 in the assay on A549, in the assay with HT-1080 and with SGC-7901 [1] was over 30 µM in each case.

In the case of `COc1cc(C(=O)c2cnn(-c3ccc(C)cc3C)c2N)cc(OC)c1OC`, the IC50 with A549, in the assay with HT-1080 and in the assay on SGC-7901 [1] was over 30 µM each time.

As for `COc1cc(C(=O)c2cnn(-c3cc(C)cc(C)c3)c2N)cc(OC)c1OC`, the IC50 with A549, in the assay on HT-1080 and with SGC-7901 [1] was over 30 µM each time.

Take `COc1cc(C(=O)c2cnn(-c3ccc(C)cc3)c2N)cc(OC)c1OC`: the IC50 is 20.6 µM in the assay on A549, over 30 µM in the assay on HT-1080 and 29.6 µM in the assay on SGC-7901 [1].

Turning to `COc1cc(C(=O)c2cnn(-c3cccc(Cl)c3)c2)cc(OC)c1OC`, the half-maximal inhibitory concentration (IC50) stood at 20.4 µM in the assay with A549, 3.7 µM in the assay on HT-1080 and 16.7 µM in the assay with SGC-7901 [1].

For the compound `COc1cc(C(=O)c2cnn(-c3cc(C)ccc3C)c2)cc(OC)c1OC`, the IC50 in the assay on A549 turned out to be 2.6 µM; in the assay with HT-1080, 12.9 µM; in the assay with SGC-7901 [1], 3.7 µM.

In the case of `COc1cc(C(=O)c2cnn(-c3ccc(F)cc3)c2)cc(OC)c1OC`, the IC50 with A549 worked out at 14 µM; in the assay with HT-1080, 2.8 µM; in the assay with SGC-7901 [1] it was 6.5 µM.

For `COc1cc(C(=O)c2cnn(-c3ccccc3)c2)cc(OC)c1OC`, the figures for the IC50 with A549, in the assay on HT-1080 and in the assay with SGC-7901 [1] were 8.6 µM, 19.4 µM and over 30 µM, respectively.

Take `COc1cc(C(=O)c2cnn(-c3ccccc3Br)c2N)cc(OC)c1OC`: the IC50 in the assay on A549, in the assay with HT-1080 and with SGC-7901 [1] was over 30 µM each time.

As to `COc1cc(C(=O)c2cnn(-c3ccccc3Cl)c2)cc(OC)c1OC`, the IC50 in the assay with A549, with HT-1080 and in the assay with SGC-7901 [1] was over 30 µM in each case.

For the compound `COc1cc(C(=O)c2cnn(-c3cccc(Cl)c3C)c2)cc(OC)c1OC`, the IC50 with A549, in the assay on HT-1080 and in the assay on SGC-7901 [1] was over 30 µM throughout.

`COc1cc(/C(=N\O)c2cnn(-c3ccc(C)cc3)c2)cc(OC)c1OC` (mixture of isomers): the 50% inhibitory concentration (IC50) in the assay on A549 was 0.14 µM; with HT-1080 it was 0.09 µM; with SGC-7901 [1] it was 0.071 µM; in the assay with L929, 96.2 µM.

`COc1cc(C(=O)c2cnn(-c3ccc(C)cc3)c2)cc(OC)c1OC`: the IC50 was determined as 0.11 µM with A549; 0.16 µM with HT-1080; 0.054 µM in the assay on SGC-7901 [1]; 65.7 µM in the assay on L929; 9.17 µM in assay [4]. Moreover, the inhibition result in the assay filed under Sus scrofa [5] was “Dose-dependent effect”. Moreover, the inhibition result at Tubulin (Homo sapiens) is “Active”. Also, the Activity result in the assay with SGC-7901 [6] is “<=68%”; with SGC-7901 [7], “Dose-dependent effect”.

For `COc1cc(C(=O)c2cnn(-c3ccc(Cl)cc3)c2)cc(OC)c1OC`, the IC50 in the assay on A549, with HT-1080 and with SGC-7901 [1] was over 30 µM each time.

For the compound `COc1cc(C(=O)c2cnn(-c3cccc(Cl)c3C)c2N)cc(OC)c1OC`, the 50% inhibitory concentration (IC50) in the assay with A549, in the assay with HT-1080 and in the assay with SGC-7901 [1] was over 30 µM throughout.

`COc1cc(C(=O)c2cnn(-c3cccc(Br)c3)c2)cc(OC)c1OC`: the IC50 in the assay with A549, in the assay with HT-1080 and with SGC-7901 [1] was over 30 µM each time.

For the compound `COc1cc(C(=O)c2cnn(-c3cc(C)ccc3C)c2N)cc(OC)c1OC`, the IC50 in the assay on A549, in the assay with HT-1080 and in the assay with SGC-7901 [1] was over 30 µM in each case.
